The source made the active and inactive calls. The rule behind the calls is not given here. Square brackets hold non-standard residues; d marks the D form. Peptide text beside a SMILES is read from it. Lys(Thioacetyl) = CC(=S)NCCCC[C@H](N)C(=O)O
The compounds below were run against T1, NAD-dependent protein deacylase sirtuin-6 (Homo sapiens, UniProt Q8N6T7) (assay: Inhibition of human recombinant SIRT6 assessed as 7-amino-4-methylcoumarin labelled Arg-His-Lys-Lys(epsilon-acetyl) substrate deacetylation after 90 mins by Fluor-de-Lys assay).
How it was run: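 Commercial in vitro SIRT6 deacetylation kit with Fluor de Lys read-out. The IC50 was determined in two separate runs, each in triplicate, and reported as the average of the six measurements.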

T1 sequence (Q8N6T7 whole entry): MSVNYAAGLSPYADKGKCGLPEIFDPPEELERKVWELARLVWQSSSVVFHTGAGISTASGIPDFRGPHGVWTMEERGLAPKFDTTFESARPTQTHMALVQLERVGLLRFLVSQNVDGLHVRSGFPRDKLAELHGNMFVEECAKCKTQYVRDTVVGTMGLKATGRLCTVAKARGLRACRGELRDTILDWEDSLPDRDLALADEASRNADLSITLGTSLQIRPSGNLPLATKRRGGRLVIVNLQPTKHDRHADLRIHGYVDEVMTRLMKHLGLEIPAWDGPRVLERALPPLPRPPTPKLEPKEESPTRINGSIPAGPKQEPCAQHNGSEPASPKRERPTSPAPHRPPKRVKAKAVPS

| SMILES | IC50 [µM] |
| --- | --- |
| CSCC[C@H](NC(=O)[C@H](CC(C)C)NC(=O)[C@H](CCCCNC(C)=S)NC(=O)[C@H](CCCCN)NC(=O)[C@H](C)N)C(=O)O (H-AK[Lys(Thioacetyl)]LM-OH) | 47 |
| CSCC[C@H](NC(=O)[C@H](CC(C)C)NC(=O)[C@H](CCCCNC(C)=S)NC(=O)[C@H](CCCCN)NC(=O)[C@@H](N)Cc1cnc[nH]1)C(=O)O (H-HK[Lys(Thioacetyl)]LM-OH) | 78 |
| CC(=[Se])NCCCC[C@H](NC(=O)OCc1ccccc1)C(=O)Nc1ccccc1 | 285 |

These compounds were tested against T1, NAD-dependent protein deacylase sirtuin-6 (assay: Inhibition of N-terminal His-tagged human recombinant SIRT6 (13 to 308) expressed in Escherichia coli Rosetta2 cells assessed as FdL-1 peptide substrate deacetylation at 100 uM after 45 mins by Fluor-de-Lys assay).

| SMILES | inhibition [%] |
| --- | --- |
| Nc1cc2c(nc3c4ccccc4c(N)cc3[n+]2-c2cccc3ccccc23)c2ccccc12 | 25 |
| O=C1c2ccccc2C(=O)c2c(Nc3cc4c5c(ccc6c7ccc8c9c(cc(Nc%10cccc%11c%10C(=O)c%10ccccc%10C%11=O)c(c3c56)c97)-c3ccccc3C8=O)C(=O)c3ccccc3-4)cccc21 | 25 |
| O=C(C[n+]1ccc2ccccc2c1)c1ccc2ccc3ccccc3c2c1 | 25 |
| CN1C[C@H](C(=O)N[C@]2(C)O[C@@]3(O)[C@@H]4CCCN4C(=O)[C@H](Cc4ccccc4)N3C2=O)C=C2c3cccc4[nH]cc(c34)C[C@H]21 | 25 |
| Nc1cc2c(nc3c4ccccc4ccc3[n+]2-c2cccc3ccccc23)c2ccccc12 | 25 |
| O=C1c2ccccc2C(=O)c2c1ccc(N1C(=O)c3ccccc3C1=O)c2-c1c(N2C(=O)c3ccccc3C2=O)ccc2c1C(=O)c1ccccc1C2=O | 25 |

The compounds below were run against T1, NAD-dependent protein deacylase sirtuin-6 (assay: Inhibition of human recombinant SIRT6 assessed as 7-amino-4-methylcoumarin labelled Arg-His-Lys-Lys(epsilon-acetyl) substrate deacetylation at 200 uM after 90 mins by Fluor-de-Lys assay).
How it was run: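 Single-point screen at 200 μM in a commercial in vitro SIRT6 deacetylation activity kit with Fluor de Lys fluorescence read-out, reported as percent inhibition of deacetylation.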

| SMILES | inhibition |
| --- | --- |
| CC(=S)NCCCC[C@H](NC(=O)OCc1ccccc1)C(=O)NC1CCCCC1 | Active |
| CSCC[C@H](NC(=O)[C@H](CC(C)C)NC(=O)[C@H](CCCCNC(C)=S)NC(=O)[C@H](CCCCN)NC(=O)[C@H](C)N)C(=O)O (H-AK[Lys(Thioacetyl)]LM-OH) | 91% |
| CSCC[C@H](NC(=O)[C@H](CC(C)C)NC(=O)[C@H](CCCCNC(C)=S)NC(=O)[C@H](CCCCN)NC(=O)[C@@H](N)Cc1cnc[nH]1)C(=O)O (H-HK[Lys(Thioacetyl)]LM-OH) | 62% |
| CC(=O)N[C@@H](C)C(=O)N[C@@H](CCCCNC(=O)CC(C)C)C(=O)N[C@@H](C)C(=O)O | Active |
| CC(=S)NCCCC[C@H](NC(=O)CCc1ccccc1)C(=O)N[C@@H](C)C(=O)O | Active |
| CSCC[C@H](NC(=O)[C@@H](NC(=O)[C@H](CCCCNC(C)=S)NC(=O)[C@H](CC(=O)O)NC(=O)[C@@H](N)CO)[C@@H](C)O)C(=O)O (H-SD[Lys(Thioacetyl)]TM-OH) | 35% |
| CC(=[Se])NCCCC[C@H](NC(=O)OCc1ccccc1)C(=O)Nc1ccccc1 | 62% |
| CC(=O)N[C@@H](C)C(=O)N[C@@H](CCCCNC(=S)CC(C)C)C(=O)N[C@@H](C)C(=O)O | Active |
| CC(=S)NCCCC[C@H](NC(=O)OCc1ccccc1)C(=O)Nc1ccccc1 | 36% |
| CC(=S)NCCCC[C@H](NC(=O)[C@@H]1CCCN(C(=O)OC(C)(C)C)C1)C(=O)N[C@@H](C)C(=O)O | Active |
| CC(=O)N[C@@H](C)C(=O)N[C@@H](CCCCNC(C)=S)C(=O)N[C@@H](C)C(=O)O | 54% |
| CC(=O)N[C@@H](C)C(=O)N[C@@H](CCCCNC(=O)C=C(C)C)C(=O)N[C@@H](C)C(=O)O | 26% |
